{
  "source": "paper PMC6072596",
  "about": "(Molecular cancer therapeutics, 2018)",
  "key": {"human glioma T98G cells": {"test_system": "human glioma T98G cells", "test": "Radiosurvival colony-forming ability", "type": "cell-based", "details": "compared with KU-60019", "in_short": "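T98G human glioma cells came from ATCC and grew in DMEM with 10% FBS and penicillin-streptomycin at 37°C, 5% CO2. Cultures were kept no longer than 2 months and tested mycoplasma-negative. Radiosensitization was scored as colony-forming ability after irradiation, with a reference ATM inhibitor run alongside.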"}, "[1]": {"test_system": "ATM targets including p53-S15, KAP1-S824, and ATM auto-phosphorylation at S1981", "test": "Western blotting of ATM target phosphorylation", "type": "cell-based", "details": "western blot", "in_short": "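Mouse GL261 cells were irradiated (5 Gy) or not and exposed to test compound 0.3, 1 or 3 µM, or KU-60019 3 µM as reference ATM inhibitor, or neither. Extracts were western blotted for p-p53 S15 and p-KAP1 S824, with GAPDH or KAP1 as loading controls, using Dylight-800 anti-rabbit and Alexa Fluor-680 anti-mouse secondaries.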"}, "GL261 orthotopic glioma": {"test_system": "GL261 orthotopic glioma", "test": "Syngeneic orthotopic mouse glioma model GL261/C57bl6, survival with radiation", "type": "in vivo"}, "[2]": {"test_system": "human HCT116 colon carcinoma cells", "test": "Aberrant mitoses in isogenic HCT116 cells", "type": "cell-based", "details": "HCT116 p53−/− cells"}, "[3]": {"test_system": "human HCT116 colon carcinoma cells", "test": "CFA radiosurvival of isogenic HCT116 cells", "type": "cell-based", "details": "HCT116 p53+/+ cells versus mutant p53 cells"}, "[4]": {"test": "Mouse oral exposure: plasma and brain", "type": "in vivo", "details": "from Kpuu of Table 1"}, "[5]": {"test_system": "intracranial NCI-H2228 (BM) tumors", "test": "NCI-H2228 non-small cell lung cancer brain metastasis model, survival", "type": "in vivo, mouse", "details": "nude mice, AZ32 50 mg/kg BID", "in_short": "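Luciferase-expressing NCI-H2228 lung cancer cells, grown in DMEM with 10% FBS, were implanted in the brains of nude mice. Mice were randomized to vehicle, radiation alone, test compound 50 mg/kg BID alone, or test compound plus radiation. Tumours were tracked by bioluminescence imaging and survival was followed.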"}, "pS1981ATM": {"biological_target": "pS1981ATM (Homo sapiens, UniProt Q13315)", "sequence (Q13315 whole entry)": "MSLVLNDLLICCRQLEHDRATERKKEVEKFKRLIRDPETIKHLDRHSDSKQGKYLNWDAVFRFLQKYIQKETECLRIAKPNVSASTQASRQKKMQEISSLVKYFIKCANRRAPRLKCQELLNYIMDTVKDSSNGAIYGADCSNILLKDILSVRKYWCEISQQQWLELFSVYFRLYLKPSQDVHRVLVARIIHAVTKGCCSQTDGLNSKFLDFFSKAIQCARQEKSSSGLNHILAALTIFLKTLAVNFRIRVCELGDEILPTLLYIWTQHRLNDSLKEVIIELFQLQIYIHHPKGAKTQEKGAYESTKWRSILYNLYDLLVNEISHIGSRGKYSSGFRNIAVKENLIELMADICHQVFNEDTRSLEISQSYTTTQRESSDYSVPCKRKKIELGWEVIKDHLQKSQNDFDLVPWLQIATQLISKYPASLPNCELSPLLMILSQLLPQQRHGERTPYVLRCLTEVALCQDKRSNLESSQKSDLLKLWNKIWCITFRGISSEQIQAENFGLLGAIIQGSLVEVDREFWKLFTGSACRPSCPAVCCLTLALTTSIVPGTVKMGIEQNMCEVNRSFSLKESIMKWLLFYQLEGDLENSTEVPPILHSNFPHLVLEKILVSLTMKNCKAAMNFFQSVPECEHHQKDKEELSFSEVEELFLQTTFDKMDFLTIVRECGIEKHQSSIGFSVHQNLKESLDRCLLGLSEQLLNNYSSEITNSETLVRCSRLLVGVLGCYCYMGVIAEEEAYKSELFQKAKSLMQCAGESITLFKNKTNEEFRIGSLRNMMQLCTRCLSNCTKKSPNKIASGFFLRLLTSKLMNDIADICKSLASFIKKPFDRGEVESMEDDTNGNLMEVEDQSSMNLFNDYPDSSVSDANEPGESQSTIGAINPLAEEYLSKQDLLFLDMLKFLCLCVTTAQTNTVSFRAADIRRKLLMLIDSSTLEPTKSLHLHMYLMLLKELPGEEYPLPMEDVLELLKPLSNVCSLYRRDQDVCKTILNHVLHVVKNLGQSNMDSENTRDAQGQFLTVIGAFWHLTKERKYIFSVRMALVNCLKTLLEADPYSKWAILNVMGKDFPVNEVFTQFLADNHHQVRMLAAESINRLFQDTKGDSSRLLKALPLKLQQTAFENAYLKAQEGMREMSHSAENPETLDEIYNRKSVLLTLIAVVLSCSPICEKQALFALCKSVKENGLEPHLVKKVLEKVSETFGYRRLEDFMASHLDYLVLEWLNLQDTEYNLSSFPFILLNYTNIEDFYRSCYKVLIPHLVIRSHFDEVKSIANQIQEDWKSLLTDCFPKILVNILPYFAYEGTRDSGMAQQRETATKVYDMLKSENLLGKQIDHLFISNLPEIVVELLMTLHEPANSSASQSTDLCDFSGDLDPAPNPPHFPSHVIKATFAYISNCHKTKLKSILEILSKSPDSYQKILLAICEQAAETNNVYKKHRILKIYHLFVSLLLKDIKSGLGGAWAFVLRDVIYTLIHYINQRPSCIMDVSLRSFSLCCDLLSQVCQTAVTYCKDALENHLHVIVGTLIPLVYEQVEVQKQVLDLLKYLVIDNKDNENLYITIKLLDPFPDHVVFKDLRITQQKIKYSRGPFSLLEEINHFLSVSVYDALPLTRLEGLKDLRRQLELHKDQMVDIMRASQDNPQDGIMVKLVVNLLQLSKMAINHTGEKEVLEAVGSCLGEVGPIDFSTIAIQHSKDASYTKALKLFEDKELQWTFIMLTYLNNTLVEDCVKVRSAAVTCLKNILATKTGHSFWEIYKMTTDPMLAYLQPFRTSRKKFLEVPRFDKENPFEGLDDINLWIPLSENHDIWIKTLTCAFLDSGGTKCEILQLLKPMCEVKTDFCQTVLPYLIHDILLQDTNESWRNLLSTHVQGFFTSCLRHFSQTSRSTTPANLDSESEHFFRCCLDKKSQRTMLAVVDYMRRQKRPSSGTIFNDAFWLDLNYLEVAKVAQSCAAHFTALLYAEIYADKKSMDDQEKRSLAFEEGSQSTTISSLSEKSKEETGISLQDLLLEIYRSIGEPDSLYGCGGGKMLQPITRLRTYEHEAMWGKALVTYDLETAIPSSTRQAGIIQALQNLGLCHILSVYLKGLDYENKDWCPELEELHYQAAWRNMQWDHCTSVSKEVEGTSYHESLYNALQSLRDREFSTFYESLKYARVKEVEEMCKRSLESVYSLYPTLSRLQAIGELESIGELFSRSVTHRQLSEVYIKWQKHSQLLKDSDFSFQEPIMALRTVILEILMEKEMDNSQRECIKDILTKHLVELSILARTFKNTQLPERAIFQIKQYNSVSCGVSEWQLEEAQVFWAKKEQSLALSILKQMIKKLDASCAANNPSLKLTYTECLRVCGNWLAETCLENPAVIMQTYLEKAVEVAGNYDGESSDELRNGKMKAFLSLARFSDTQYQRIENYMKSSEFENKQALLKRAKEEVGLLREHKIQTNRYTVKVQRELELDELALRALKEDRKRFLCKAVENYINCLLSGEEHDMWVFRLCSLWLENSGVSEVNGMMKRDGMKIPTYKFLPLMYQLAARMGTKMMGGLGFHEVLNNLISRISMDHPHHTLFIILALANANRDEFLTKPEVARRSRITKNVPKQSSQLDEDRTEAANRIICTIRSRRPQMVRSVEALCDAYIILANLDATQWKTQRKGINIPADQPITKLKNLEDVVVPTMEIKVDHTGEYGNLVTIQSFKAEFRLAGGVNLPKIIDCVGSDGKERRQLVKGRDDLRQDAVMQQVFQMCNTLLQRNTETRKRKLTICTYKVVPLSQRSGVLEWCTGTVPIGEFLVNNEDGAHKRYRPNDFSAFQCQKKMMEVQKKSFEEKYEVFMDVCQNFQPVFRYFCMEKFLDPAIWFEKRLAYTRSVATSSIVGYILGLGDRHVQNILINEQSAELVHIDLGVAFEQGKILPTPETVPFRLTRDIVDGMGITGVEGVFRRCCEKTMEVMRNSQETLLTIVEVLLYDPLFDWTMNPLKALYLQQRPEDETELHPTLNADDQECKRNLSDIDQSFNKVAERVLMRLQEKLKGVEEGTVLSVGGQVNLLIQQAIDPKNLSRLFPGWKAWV", "test": "ATM cell assay", "type": "cell-based", "details": "read-out: pS1981ATM IC50 (ATM cell IC50)"}, "mouse GL261 glioma cells": {"test_system": "mouse GL261 glioma cells", "test": "Mitotic catastrophe triple staining", "type": "cell-based", "details": "24 hr", "in_short": "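GL261 cells on chamber slides (DMEM, 10% FBS, 37°C, 5% CO2) were treated with test compound 3 µM and/or 2 Gy, or left untreated. Fixed at 24 hr and immunostained for γ-H2AX, p-(S10)-histone H3 and cleaved caspase 3, with DAPI counterstain; confocal imaging. Triple-positive cells were counted as mitotic catastrophe and expressed as a fraction of all cells.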"}, "U87/shp53 cells [6]": {"test_system": "U87/shp53 cells", "test": "Radiosensitization of U87/shp53 versus parental U87/puro cells", "type": "cell-based, human", "details": "AZ32 3 µM"}, "U87/shp53 cells [7]": {"test_system": "U87/shp53 cells", "test": "Live cell imaging of aberrant mitoses in U87/shp53 versus parental cells", "type": "cell-based, human", "details": "AZ32 3 µM, 5 Gy, time-lapse 16 hrs", "in_short": "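U87 cells expressing H2B-mCherry and EGFP-Centrin2 were transduced with shp53 pLKO.1 puro or pBabe-puro, puromycin-selected and FACS-sorted mCherry+/EGFP+. They were grown 48–72 hr on glass-bottom dishes, given test compound 3 µM before 5 Gy, then imaged by spinning-disk confocal every 7 min from 2 hr post-IR for 16 hr. Aberrant mitoses were scored visually from chromatin and/or centrosome morphology.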"}, "ATR": {"biological_target": "ATR (Homo sapiens, UniProt Q13535)", "test": "Kinase selectivity, biochemical PIKK enzyme activity: ATR"}, "[8]": {"test": "Tolerability of AZ32 plus head irradiation in mice", "type": "in vivo", "details": "C57bl6 mice, AZ32 and 2×5 Gy conformal SARRP"}, "mouse GL261 cells": {"test_system": "mouse GL261 cells", "test": "Radiosurvival colony-forming assay, GL261", "type": "cell-based", "details": "AZ32 3 µM, 2 and 4 Gy", "in_short": "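Clonogenic radiosurvival in mouse GL261 cells grown in DMEM with 10% FBS. Cells were diluted and plated, exposed to test compound 3 µM or not, and irradiated at 0, 2 or 4 Gy. After about 2 weeks, colonies were stained with crystal violet and those of more than 50 cells were counted.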"}, "[9]": {"test_system": "pp53 (S15), pKAP1 (S824) in mouse glioma GL261 cells", "test": "Western blotting of DDR in GL261 cells", "type": "cell-based", "details": "5 Gy, AZ32 0.3, 1 or 3 µM", "in_short": "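Mouse GL261 glioma cells, grown in DMEM with 10% FBS, got 5 Gy or no irradiation plus test compound (0.3, 1 or 3 µM), reference ATM inhibitor (3 µM) or neither. Extracts were western blotted for p-p53 Ser15 and p-KAP1 Ser824, with GAPDH or KAP1 as loading controls. Detection used Dylight-800 anti-rabbit and Alexa Fluor-680 anti-mouse secondaries.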"}, "[10]": {"test_system": "human glioma cell lines LN18, U1242, T98G, DBTRG, U87MG", "test": "Radiosurvival of human glioma cell line panel with AZ32", "type": "cell-based", "details": "LN18, U1242, T98G (mutant p53), U87MG (wild-type p53)"}, "Cell permeability": {"test": "Cell permeability", "type": "in vitro ADME"}},
  "note": "Several values for one entry are separate records, joined by “and”; a condition that tells them apart may be missing. Identical values can stand only once.",
  "data": [
    {"smiles": "COCc1ccc(-c2ccc3ncc(C(N)=O)c(N[C@H](C)C4CCOCC4)c3c2)cn1", "note": "[AZ31, 6-[6-(methoxymethyl)-3-pyridinyl]-4-([(1R)-1-(tetrahydro-2H-pyran-4-yl)ethyl]amino)-3-quinolinecarboxamide]", "values": [
      {"measurement": "Radiosensitization by colony-forming ability", "setting": "human glioma T98G cells", "result": "radiosensitized cells to a similar extent as KU-60019"},
      {"measurement": "Block of phosphorylation of ATM targets", "setting": "[1]; p53-S15, KAP1-S824, ATM S1981", "result": "effectively blocked phosphorylation"},
      {"measurement": "Potency compared to KU-60019 in blocking ATM target phosphorylation", "setting": "[1]; lanes 2–6", "result": "at least 10 fold"},
      {"measurement": "Radiosensitization of GL261 tumors", "setting": "GL261 orthotopic glioma; administered orally, prolonged low radiation dose treatment schedule", "result": "unable to significantly radiosensitize tumors"}
    ]},
    {"smiles": "CNC(=O)c1ccc(-c2cnc3cnc(-c4ccccc4)cn23)cc1", "note": "[AZ32]", "values": [
      {"measurement": "Aberrant mitoses and polyploidy cells on addition of AZ32 before IR", "setting": "[2]", "result": "almost a doubling of aberrant mitoses and polyploidy cells"},
      {"measurement": "Sensitivity to AZ32 and radiation by CFA", "setting": "[3]", "result": "more sensitive to AZ32 and radiation compared to mutant p53 cells"},
      {"measurement": "Enhancement of BBB penetration over AZ31", "setting": "[4]", "result": 8.7, "unit": "fold"},
      {"measurement": "Survival of mice, AZ32 in combination with radiation", "setting": "[5]", "result": "survived much longer than mice in the radiation alone or AZ32 alone groups"},
      {"measurement": "IC50", "setting": "pS1981ATM", "result": 310, "unit": "nM"},
      {"measurement": "Triple+ cells (mitotic catastrophe) of all cells", "setting": "mouse GL261 glioma cells; AZ32 3 µM and radiation 2 Gy", "result": 4, "unit": "%"},
      {"measurement": "Mitotic catastrophe in AZ32+IR over IR alone", "setting": "mouse GL261 glioma cells; AZ32 3 µM, 2 Gy", "result": 4, "unit": "fold"},
      {"measurement": "Sensitivity of U87/shp53 cells to AZ32 radiosensitization relative to parental cells", "setting": "U87/shp53 cells [6]", "result": "2–4 fold"},
      {"measurement": "Aberrant mitoses in shp53 cells relative to parental cells", "setting": "U87/shp53 cells [7]", "result": "4.2 fold and ~ 4 fold"},
      {"measurement": "Selectivity over ATR", "setting": "ATR", "result": "adequate selectivity over ATR"},
      {"measurement": "Survival versus radiation alone", "setting": "GL261 orthotopic glioma; AZ32 200 mg/kg p.o. QD, whole-head 137-Cs irradiation 4×2.5 Gy", "result": "significantly (p = 0.019) prolonged the survival"},
      {"measurement": "Radiation toxicity", "setting": "[8]", "result": "did not notice any radiation toxicity"},
      {"measurement": "Radiosensitization in radiosurvival colony-forming assay", "setting": "mouse GL261 cells", "result": "became more radiosensitive"},
      {"measurement": "Block of phosphorylation of p53 and KAP-1 after radiation", "setting": "[9]", "result": "blocked the phosphorylation of p53 and KAP-1 after radiation"},
      {"measurement": "Radiosensitization of human glioma cell line panel", "setting": "[10]", "result": "all radiosensitized in vitro"},
      {"measurement": "Cell permeability", "setting": "Cell permeability", "result": "high cell permeability"}
    ]},
    {"smiles": "C[C@@H]1CN(CC(=O)Nc2ccc3c(c2)Cc2cccc(-c4cc(=O)cc(N5CCOCC5)o4)c2S3)C[C@H](C)O1", "note": "[KU-60019, reference compound]", "values": [
      {"measurement": "Radiosensitization of GL261 tumors", "setting": "GL261 orthotopic glioma; administered intra-tumorally by CED immediately prior to radiation", "result": "radiosensitized by KU-60019 (p = 0.0001)"}
    ]}
  ]
}
